How the values were obtained:
[1] = target: Inosine-5'-monophosphate dehydrogenase 2 (Homo sapiens, UniProt P12268); experiment: Inhibition of human IMPDH 2
[2] = target: T1, Inosine-5'-monophosphate dehydrogenase (Cryptosporidium parvum, UniProt Q8T6T2); experiment: Inhibition of Cryptosporidium parvum recombinant IMPDH expressed in Escherichia coli assessed as production of NADH incubated for 5 mins by fluorescence based assay
T1 sequence (Q8T6T2 whole entry): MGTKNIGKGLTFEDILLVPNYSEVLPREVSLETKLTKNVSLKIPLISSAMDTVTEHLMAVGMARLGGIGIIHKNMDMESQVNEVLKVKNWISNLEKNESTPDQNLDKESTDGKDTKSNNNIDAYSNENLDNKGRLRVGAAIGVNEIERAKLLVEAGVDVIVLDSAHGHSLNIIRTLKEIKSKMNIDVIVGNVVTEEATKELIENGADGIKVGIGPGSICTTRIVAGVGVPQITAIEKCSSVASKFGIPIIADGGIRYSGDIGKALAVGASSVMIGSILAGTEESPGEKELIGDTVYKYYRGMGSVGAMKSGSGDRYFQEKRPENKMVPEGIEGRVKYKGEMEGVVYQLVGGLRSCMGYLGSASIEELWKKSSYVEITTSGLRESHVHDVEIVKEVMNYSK
In short: (§1)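 Recombinant CpIMPDH purified from E. coli, 10 nM, preincubated with inhibitor 5 min at room temperature before substrates added. NADH formation followed by fluorescence. Line 3 also includes 0.05% fatty-acid-free BSA.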

[3] = target: T1, Inosine-5'-monophosphate dehydrogenase; experiment: Inhibition of Cryptosporidium parvum recombinant IMPDH expressed in Escherichia coli assessed as production of NADH in presence of 0.05% fatty acid free BSA incubated for 5 mins by fluorescence based assay; in short: as §1
[4] = system: Liver; experiment: Half life in mouse liver microsomes; assay type: ADME, Microsome
[5] = system: Toxoplasma gondii; experiment: Antiparasitic activity against Toxoplasma gondii expressing Cryptosporidium parvum IMPDH and co-expressing yellow fluorescent protein infected to human TERT immobilized human foreskin fibroblasts assessed as parasite growth inhibition for 6 to 7 days by fluorescence based assay; assay type: functional, organism-based
In short: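 Parasite lines carrying yellow fluorescent protein were grown on hTERT-immortalized human foreskin fibroblasts. One line depends on C. parvum IMPDH (Toxo/CpIMPDH). The other is wild-type strain RH, which has its own eukaryotic IMPDH. Fluorescence (Ex 485, Em 530) was read daily for 6-7 days. Growth inhibition was taken on a day within exponential growth.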

[6] = system: Plasma; experiment: Half life in mouse plasma; assay type: ADME, cell-free
[7] = system: Toxoplasma gondii; experiment: Selectivity ratio of EC50 of wild type Toxoplasma gondii to EC50 of Toxoplasma gondii expressing Cryptosporidium parvum IMPDH
In short: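 Selectivity is the EC50 against wild-type RH T. gondii divided by the EC50 against the CpIMPDH-dependent strain. Both were measured by daily YFP fluorescence of parasites on hTERT human foreskin fibroblasts over 6-7 days, with inhibition taken in exponential growth.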

[8] = system: Toxoplasma gondii; experiment: Toxicity against wild type Toxoplasma gondii expressing yellow fluorescent protein infected in human TERT immobilized human foreskin fibroblasts assessed as parasite growth inhibition for 6 to 7 days by fluorescence based assay; assay type: organism-based
In short: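 Parasite lines carrying yellow fluorescent protein were grown on hTERT-immortalized human foreskin fibroblasts. One line depends on C. parvum IMPDH (Toxo/CpIMPDH). The other is wild-type strain RH, which has its own eukaryotic IMPDH. Growth inhibition was taken on a day within exponential growth.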

| SMILES | IC50 [1] [nM] | IC50 [2] [nM] | IC50 [3] [nM] | t1/2 [4] [h] | EC50 [5] [nM] | t1/2 [6] [h] | Ratio EC50 [7] | EC50 [8] [nM] |
| --- | --- | --- | --- | --- | --- | --- | --- | --- |
| C=C(C)c1cccc(C(C)(C)NC(=O)Nc2ccc3[nH]c(=O)[nH]c3c2)c1 | > 5000 | 340 | – | – | – | – | – | – |
| C=C(C)c1cccc(C(C)(C)NC(=O)Nc2ccc(OC)cc2)c1 | ≥ 5000 | 9 | 21 | – | – | – | – | – |
| C/C(=N\O)c1cccc(C(C)(C)NC(=O)Nc2ccc(Cl)c([N+](=O)[O-])c2)c1 | – | 0.66 | 2 | 0.183 | 6 | – | – | – |
| C/C(=N\O)c1cccc(C(C)(C)NC(=O)Nc2ccc(Cl)c(C(N)=O)c2)c1 | – | – | 6 | 3.17 | 1900 | > 2 | >12 | > 25000 |
| C/C(=N\O)c1cccc(C(C)(C)NC(=O)Nc2ccc3ccccc3c2)c1 | – | 1 | 2.3 | – | 80 | – | 63 | 5000 |
| C/C(=N\O)c1cccc(C(C)(C)NC(=O)Nc2ccc3cccnc3c2)c1 | – | 0.9 | 1.2 | 0.75 | 58 | > 2 | 230 | 14000 |
| CO/N=C(\C)c1cccc(C(C)(C)NC(=O)Nc2ccc(Cl)c(C(F)(F)F)c2)c1 | – | 5 | 18 | 0.55 | 16 | – | 86 | 1400 |
| CO/N=C(\C)c1cccc(C(C)(C)NC(=O)Nc2ccc(Cl)c(C(N)=O)c2)c1 | – | 5 | 5 | – | 200 | – | >120 | > 25000 |
| CO/N=C(\C)c1cccc(C(C)(C)NC(=O)Nc2ccc3ccccc3c2)c1 | – | 1.6 | 13 | – | 13 | – | – | – |
| C/C(=N\OCCN)c1cccc(C(C)(C)NC(=O)Nc2ccc(Cl)c([N+](=O)[O-])c2)c1 | – | 20 | 24 | 2.02 | 510 | – | 20 | 10100 |
| C=C(C)c1cccc(C(C)(C)NC(=O)Nc2cccc3ccccc23)c1 | ≥ 5000 | > 5000 | – | – | – | – | – | – |
| C=C(C)c1cccc(C(C)(C)NC(=O)Nc2ccc3ncccc3c2)c1 | ≥ 5000 | 1.8 | 4 | – | 20 | – | – | 7600 |
| C=C(C)c1cccc(C(C)(C)NC(=O)Nc2ccc3cccnc3c2)c1 | ≥ 5000 | 0.8 | 6 | 0.0983 | < 200 | > 2 | >15 | 3000 |
| C=C(C)c1cccc(C(C)(C)NC(=O)Nc2cnc3ccccc3c2)c1 | ≥ 5000 | 70 | 308 | – | 1100 | – | 2.3 | 2000 |
| C=C(C)c1cccc(C(C)(C)NC(=O)Nc2ccc3ccccc3n2)c1 | ≥ 5000 | 250 | 1100 | – | 3400 | – | 0.9 | 3000 |
| CC(C)(NC(=O)Nc1ccc2[nH]c(=O)[nH]c2c1)c1ccccc1 | – | > 5000 | – | – | – | – | – | – |
| CC(C)c1cccc(C(C)(C)NC(=O)Nc2ccc3ccccc3c2)c1 | – | > 5000 | – | – | – | – | – | – |
| CC(O)c1cccc(C(C)(C)NC(=O)Nc2ccc(Cl)cc2)c1 (stereo not given) | – | 80 | 120 | – | 900 | – | – | 19000 |
| CC(C)(NC(=O)Nc1ccc(Cl)c(C(N)=O)c1)c1cccc(-c2ccccc2)c1 | – | 4 | 14 | – | 210 | – | – | 6000 |
| CC(C)(NC(=O)Nc1ccc(Cl)cc1)c1ccc(-c2ccccc2)cc1 | – | > 5000 | – | – | – | – | – | – |
| CC(=O)c1cccc(C(C)(C)NC(=O)Nc2ccc(Cl)cc2)c1 | – | 39 | 64 | – | – | – | – | – |
| CC(=O)c1cccc(C(C)(C)NC(=O)Nc2ccc(Cl)c(C(F)(F)F)c2)c1 | – | 9 | 20 | – | 200 | – | 16 | 3200 |
| CC(=O)c1cccc(C(C)(C)NC(=O)Nc2ccc(Cl)c(C(N)=O)c2)c1 | – | 54 | 52 | > 11.7 | 380 | > 2 | >66 | > 25000 |

| SMILES | IC50 [1] [nM] | IC50 [2] [nM] | IC50 [3] [nM] | t1/2 [4] [h] | EC50 [5] [nM] | t1/2 [6] [h] | Ratio EC50 [7] | EC50 [8] [nM] |
| --- | --- | --- | --- | --- | --- | --- | --- | --- |
| CC(=O)c1cccc(C(C)NC(=O)Nc2ccc(Cl)cc2)c1 (stereo not given) | – | 70 | 110 | – | 2300 | – | – | 8000 |
| CC(=O)c1cccc(CNC(=O)Nc2ccc(Cl)cc2)c1 | – | 5000 | – | – | 11000 | – | 0.6 | 7000 |
| NC(=O)c1cc(NC(=O)NC2(c3cccc(-c4ccccc4)c3)CC2)ccc1Cl | – | 40 | 90 | – | 600 | – | 15 | 9000 |
| C=C(C)c1cccc(C(C)(C)NC(=O)N(C)c2ccc(Cl)cc2)c1 | – | 900 | 5000 | – | – | – | – | – |
| CC(=O)c1cccc(C(C)(C)NC(=O)Oc2ccc(Cl)cc2)c1 | – | > 5000 | – | – | – | – | – | – |
| CC(=O)c1cccc(C(C)(C)NC(=O)Cc2ccc(Cl)cc2)c1 | – | > 5000 | – | – | – | – | – | – |
| CC(=O)c1cccc(C(C)(C)OC(=O)Nc2ccc(Cl)cc2)c1 | – | 90 | 120 | – | – | – | – | – |
| C/C(=N\O)c1cccc(C(C)(C)NC(=O)Nc2ccc(Cl)c(C(F)(F)F)c2)c1 | – | 1 | 4 | 1.47 | 10 | – | – | – |
| C=C(C)c1cccc(C(C)(C)NC(=O)Nc2ccccc2)c1 | ≥ 5000 | 250 | 410 | – | 770 | – | 8 | 6000 |
| C=C(C)c1cccc(C(C)(C)NC(=O)Nc2ccc(Cl)cc2)c1 | ≥ 5000 | 20 | 37 | – | 180 | – | >140 | > 25000 |
| C=C(C)c1cccc(C(C)(C)NC(=O)Nc2ccc(Br)cc2)c1 | ≥ 5000 | 10 | 20 | – | 200 | – | >120 | > 25000 |
| C=C(C)c1cccc(C(C)(C)NC(=O)Nc2cccc(Cl)c2)c1 | ≥ 5000 | 70 | 330 | – | 380 | – | 1 | 402 |
| C=C(C)c1cccc(C(C)(C)NC(=O)Nc2ccccc2Cl)c1 | ≥ 5000 | > 5000 | – | – | – | – | – | – |
| C=C(C)c1cccc(C(C)(C)NC(=O)Nc2ccc(C(C)(C)C)cc2)c1 | ≥ 5000 | > 5000 | – | – | 7200 | – | 3 | 20000 |
| C=C(C)c1cccc(C(C)(C)NC(=O)Nc2ccc(Cl)c(Cl)c2)c1 | ≥ 5000 | 6 | 50 | – | 220 | – | 20 | 4000 |
| C=C(C)c1cccc(C(C)(C)NC(=O)Nc2ccc(Cl)c(C(F)(F)F)c2)c1 | ≥ 5000 | 4 | 20 | – | – | – | – | – |
| C=C(C)c1cccc(C(C)(C)NC(=O)Nc2ccc(Cl)c(OC)c2)c1 | ≥ 5000 | 1.3 | 5 | – | 18 | – | 127 | 2300 |
| C=C(C)c1cccc(C(C)(C)NC(=O)Nc2ccc(Cl)c(C(N)=O)c2)c1 | ≥ 5000 | 2.3 | 3 | 0.417 | 230 | > 2 | 65 | 15000 |
| C=C(C)c1cccc(C(C)(C)NC(=O)Nc2ccc(Cl)c(C(=O)NC)c2)c1 | ≥ 5000 | 7 | 14 | – | 180 | – | 100 | 19000 |
| C=C(C)c1cccc(C(C)(C)NC(=O)Nc2ccc(Cl)c(C(=O)N(C)C)c2)c1 | ≥ 5000 | 8 | 11.7 | – | 90 | – | 100 | 9000 |
| C=C(C)c1cccc(C(C)(C)NC(=O)Nc2ccc3c(c2)OCCO3)c1 | ≥ 5000 | 7.2 | 110 | – | 200 | – | 50 | 8000 |
| C=C(C)c1cccc(C(C)(C)NC(=O)Nc2ccc3ccccc3c2)c1 | ≥ 5000 | 2.1 | 40 | – | 200 | – | >120 | > 25000 |

From ChEMBL document CHEMBL2176986, “Selective and potent urea inhibitors of cryptosporidium parvum inosine 5'-monophosphate dehydrogenase” (J Med Chem, 2012)
